Laboratory results: ChEMBL document CHEMBL1137213, “New substituted piperazines as ligands for melanocortin receptors. Correlation to the X-ray structure of "THIQ"” (J Med Chem, 2004)

Assays:
Melanocortin receptor 4 = Melanocortin receptor 4 (Homo sapiens, UniProt P32245); experiment: Binding affinity towards Melanocortin 4 receptor using [125I]NDP-MSH
Method in brief: (§1)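 Human MC1, MC3, MC4 or MC5 receptor expressed in Sf9 cells by recombinant virus infection for 72 h; membranes prepared from these cells. Membranes (10 µg protein/100 µL) incubated with [125I]NDP-MSH and competing unlabeled ligand in 20 mM K-Hepes pH 7.4, 5 mM NaCl, 1 mM CaCl2, 0.5 mM MgCl2, 0.5 mg/mL BSA for 3 h at 25 °C. Ended by filtration through glass-fiber filters. Nonspecific binding set with 3 µM NDP-MSH.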

[1] = biological target: Melanocyte-stimulating hormone receptor (Homo sapiens, UniProt Q01726); experiment: Binding affinity towards Melanocortin 1 receptor using [125I]NDP-MSH; method in brief: as §1
Melanocortin receptor 3 = Melanocortin receptor 3 (Homo sapiens, UniProt P41968); experiment: Binding affinity towards Melanocortin 3 receptor using [125I]NDP-MSH; method in brief: as §1
Melanocortin receptor 5 = Melanocortin receptor 5 (Homo sapiens, UniProt P33032); experiment: Binding affinity towards Melanocortin 5 receptor using [125I]NDP-MSH; method in brief: as §1
Sequence of Melanocortin receptor 5 (P33032 whole entry): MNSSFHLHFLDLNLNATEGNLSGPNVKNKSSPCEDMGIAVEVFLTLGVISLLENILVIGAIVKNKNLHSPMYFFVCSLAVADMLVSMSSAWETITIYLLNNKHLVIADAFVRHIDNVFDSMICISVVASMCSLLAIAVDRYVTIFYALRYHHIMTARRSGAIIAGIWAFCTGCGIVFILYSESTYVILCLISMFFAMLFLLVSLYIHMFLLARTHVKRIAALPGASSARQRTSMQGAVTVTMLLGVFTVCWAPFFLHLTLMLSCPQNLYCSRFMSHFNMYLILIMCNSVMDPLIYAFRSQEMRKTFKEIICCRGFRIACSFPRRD

Sequence of Melanocortin receptor 3 (P41968 whole entry): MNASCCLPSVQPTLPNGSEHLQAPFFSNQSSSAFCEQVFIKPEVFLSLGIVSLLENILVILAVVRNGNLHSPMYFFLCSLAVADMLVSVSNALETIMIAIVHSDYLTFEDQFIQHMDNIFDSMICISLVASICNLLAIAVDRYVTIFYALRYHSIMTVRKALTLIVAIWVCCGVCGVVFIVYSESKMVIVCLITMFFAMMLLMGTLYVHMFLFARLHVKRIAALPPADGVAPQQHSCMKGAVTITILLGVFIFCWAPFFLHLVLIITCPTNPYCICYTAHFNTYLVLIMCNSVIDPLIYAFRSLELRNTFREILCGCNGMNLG
Sequence of Melanocyte-stimulating hormone receptor (Q01726 whole entry): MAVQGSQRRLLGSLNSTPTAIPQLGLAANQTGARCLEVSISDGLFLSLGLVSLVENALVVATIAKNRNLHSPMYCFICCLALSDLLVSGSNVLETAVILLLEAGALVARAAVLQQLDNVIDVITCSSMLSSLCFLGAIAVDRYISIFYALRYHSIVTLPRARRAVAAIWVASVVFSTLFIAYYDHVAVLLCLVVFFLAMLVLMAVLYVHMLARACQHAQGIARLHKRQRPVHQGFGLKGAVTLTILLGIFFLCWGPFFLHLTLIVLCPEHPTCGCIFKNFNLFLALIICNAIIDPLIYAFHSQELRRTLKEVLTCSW
Sequence of Melanocortin receptor 4 (P32245 whole entry): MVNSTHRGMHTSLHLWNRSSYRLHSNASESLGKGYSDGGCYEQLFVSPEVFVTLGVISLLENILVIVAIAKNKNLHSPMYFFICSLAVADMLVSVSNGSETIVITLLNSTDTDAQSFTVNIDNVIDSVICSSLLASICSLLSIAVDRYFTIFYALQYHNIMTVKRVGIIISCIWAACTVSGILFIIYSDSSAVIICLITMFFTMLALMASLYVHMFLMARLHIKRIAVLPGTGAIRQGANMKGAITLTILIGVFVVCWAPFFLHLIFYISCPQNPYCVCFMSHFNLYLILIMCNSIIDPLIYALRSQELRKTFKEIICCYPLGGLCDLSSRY

| Ki (Melanocortin receptor 4) | Ki [1] | Ki (Melanocortin receptor 3) | Ki (Melanocortin receptor 5) | Compound |
| --- | --- | --- | --- | --- |
| 1.5 µM | 0.53 µM | 8.8 µM | 18 µM | O=C(N[C@H](Cc1ccc(Cl)cc1)C(=O)N1CCN(C2(Cn3cncn3)CCCC2)CC1)C1Cc2ccccc2CN1 (stereo partly specified) |
| 30 µM | 13 µM | 15 µM | 17 µM | O=C(N[C@H](Cc1ccc(Cl)cc1)C(=O)N1CCN(c2ccccc2)CC1)C1Cc2ccccc2CN1 (stereo partly specified) |
| 0.39 µM | 2 µM | 5.2 µM | 16 µM | O=C(N[C@H](Cc1ccc(Cl)cc1)C(=O)N1CCN(C2CCCCC2Cn2cncn2)CC1)C1Cc2ccccc2CN1 (stereo partly specified) |
|  |  |  | 5 µM | O=C(N[C@H](Cc1ccc(Cl)cc1)C(=O)N1CCC(Cn2cncn2)(C2CCCCC2)CC1)[C@H]1Cc2ccccc2CN1 |
| 1.4 µM | 11 µM | 6.8 µM | 8.2 µM | O=C(N[C@H](Cc1ccc(Cl)cc1)C(=O)N1CCN(C2CCCCC2)CC1)C1Cc2ccccc2CN1 (stereo partly specified) |
| 169 µM | 36 µM | 35 µM | 94 µM | O=C(N[C@H](Cc1ccc(Cl)cc1)C(=O)N1CC[N+]([O-])(c2ccccc2)CC1)C1Cc2ccccc2CN1 (stereo partly specified) |
| 0.86 µM | 2.2 µM | 6.5 µM | 17 µM | O=C(N[C@H](Cc1ccc(Cl)cc1)C(=O)N1CCN([C@H]2CCCC[C@@H]2n2cncn2)CC1)C1Cc2ccccc2CN1 (stereo partly specified) |
| 57 µM | 152 µM | 114 µM | 102 µM | O=C(N[C@H](Cc1ccc(Cl)cc1)C(=O)N1CC[N+]([O-])(C2CCCCC2)CC1)C1Cc2ccccc2CN1 (stereo partly specified) |
|  | 2 µM | 4.4 µM | 9.8 µM | O=C(N[C@H](Cc1ccc(Cl)cc1)C(=O)N1CCN([C@@H]2CCCC[C@H]2n2cncn2)CC1)C1Cc2ccccc2CN1 (stereo partly specified) |

| Compound | Ki (Melanocortin receptor 4) | Ki [1] | Ki (Melanocortin receptor 3) | Ki (Melanocortin receptor 5) |
| --- | --- | --- | --- | --- |
| O=C(N[C@H](Cc1ccc(Cl)cc1)C(=O)N1CCN(C2(Cn3cncn3)CCCCC2)CC1)C1Cc2ccccc2CN1 (stereo partly specified) | 1 µM | 3.2 µM | 5.6 µM | 14 µM |
